Experimental data taken from ChEMBL document CHEMBL1153775, “Synthesis, structure elucidation and antitumour activity of N-substituted amides of 3-(3-ethylthio-1,2,4-triazol-5-yl)propenoic acid” (Eur J Med Chem, 2009).

Legend:
[1] = Cytotoxicity against human HSF cells assessed as growth inhibition at 0.17 mM after 72 hrs by spectrophotometer using BrdU labeling; format: cell-based; conditions: read-out: GI
[2] = Cytotoxicity against human HSF cells assessed as growth inhibition at 0.03 mM after 48 hrs by spectrophotometer using BrdU labeling; format: cell-based; conditions: read-out: GI
[3] = Cytotoxicity against human HSF cells assessed as growth inhibition at 0.03 mM after 24 hrs by spectrophotometer using BrdU labeling; format: cell-based; conditions: read-out: GI
[4] = tested on: T47D; assay: Cytotoxicity against human T47D cells assessed as growth inhibition at 0.17 mM after 72 hrs by spectrophotometer using BrdU labeling; format: functional; conditions: read-out: GI
In short: (§1)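 Human breast carcinoma T47D cells were plated at 10⁴ cells per mL on microtiter plates. Each compound was added at three doses, given as mM equivalents of three mass concentrations. Plates were incubated for 24, 48 or 72 h. The read-out was percent growth inhibition (GI).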

[5] = tested on: T47D; assay: Cytotoxicity against human T47D cells assessed as growth inhibition at 0.35 mM after 72 hrs by spectrophotometer using BrdU labeling; format: functional; conditions: read-out: GI; in short: as §1
[6] = tested on: A549; assay: Cytotoxicity against human A549 cells assessed as growth inhibition at 0.17 mM after 24 hrs by spectrophotometer using BrdU labeling; format: functional; conditions: A549, 24 h, read-out: GI
[7] = Cytotoxicity against human HSF cells assessed as growth inhibition at 0.35 mM after 48 hrs by spectrophotometer using BrdU labeling; format: cell-based; conditions: read-out: GI
[8] = tested on: T47D; assay: Cytotoxicity against human T47D cells assessed as growth inhibition at 0.35 mM after 48 hrs by spectrophotometer using BrdU labeling; format: functional; conditions: read-out: GI; in short: as §1
[9] = Cytotoxicity against human HSF cells assessed as growth inhibition at 0.03 mM after 72 hrs by spectrophotometer using BrdU labeling; format: cell-based; conditions: read-out: GI
[10] = tested on: A549; assay: Cytotoxicity against human A549 cells assessed as growth inhibition at 0.17 mM after 72 hrs by spectrophotometer using BrdU labeling; format: functional; conditions: A549, 72 h, read-out: GI
[11] = tested on: T47D; assay: Cytotoxicity against human T47D cells assessed as growth inhibition at 0.35 mM after 24 hrs by spectrophotometer using BrdU labeling; format: functional; conditions: read-out: GI; in short: as §1
[12] = tested on: A549; assay: Cytotoxicity against human A549 cells assessed as growth inhibition at 0.03 mM after 48 hrs by spectrophotometer using BrdU labeling; format: functional; conditions: A549, 48 h, read-out: GI
[13] = Cytotoxicity against human HSF cells assessed as growth inhibition at 0.17 mM after 48 hrs by spectrophotometer using BrdU labeling; format: cell-based; conditions: read-out: GI
[14] = tested on: T47D; assay: Cytotoxicity against human T47D cells assessed as growth inhibition at 0.03 mM after 48 hrs by spectrophotometer using BrdU labeling; format: functional; conditions: read-out: GI
[15] = tested on: A549; assay: Cytotoxicity against human A549 cells assessed as growth inhibition at 0.03 mM after 24 hrs by spectrophotometer using BrdU labeling; format: functional; conditions: A549, 24 h, read-out: GI
[16] = tested on: T47D; assay: Cytotoxicity against human T47D cells assessed as growth inhibition at 0.03 mM after 72 hrs by spectrophotometer using BrdU labeling; format: functional; conditions: read-out: GI
[17] = tested on: A549; assay: Cytotoxicity against human A549 cells assessed as growth inhibition at 0.03 mM after 72 hrs by spectrophotometer using BrdU labeling; format: functional; conditions: A549, 72 h, read-out: GI
[18] = tested on: A549; assay: Cytotoxicity against human A549 cells assessed as growth inhibition at 0.17 mM after 48 hrs by spectrophotometer using BrdU labeling; format: functional; conditions: A549, 48 h, read-out: GI
[19] = Cytotoxicity against human HSF cells assessed as growth inhibition at 0.35 mM after 24 hrs by spectrophotometer using BrdU labeling; format: cell-based; conditions: read-out: GI
[20] = tested on: T47D; assay: Cytotoxicity against human T47D cells assessed as growth inhibition at 0.17 mM after 48 hrs by spectrophotometer using BrdU labeling; format: functional; conditions: read-out: GI; in short: as §1
[21] = Cytotoxicity against human HSF cells assessed as growth inhibition at 0.35 mM after 72 hrs by spectrophotometer using BrdU labeling; format: cell-based; conditions: read-out: GI
[22] = tested on: A549; assay: Cytotoxicity against human A549 cells assessed as growth inhibition at 0.35 mM after 72 hrs by spectrophotometer using BrdU labeling; format: functional; conditions: A549, 72 h, read-out: GI
[23] = tested on: A549; assay: Cytotoxicity against human A549 cells assessed as growth inhibition at 0.35 mM after 48 hrs by spectrophotometer using BrdU labeling; format: functional; conditions: A549, 48 h, read-out: GI
[24] = tested on: T47D; assay: Cytotoxicity against human T47D cells assessed as growth inhibition at 0.17 mM after 24 hrs by spectrophotometer using BrdU labeling; format: functional; conditions: read-out: GI; in short: as §1
[25] = tested on: A549; assay: Cytotoxicity against human A549 cells assessed as growth inhibition at 0.35 mM after 24 hrs by spectrophotometer using BrdU labeling; format: functional; conditions: A549, 24 h, read-out: GI
[26] = Cytotoxicity against human HSF cells assessed as growth inhibition at 0.17 mM after 24 hrs by spectrophotometer using BrdU labeling; format: cell-based; conditions: read-out: GI
[27] = tested on: T47D; assay: Cytotoxicity against human T47D cells assessed as growth inhibition at 0.03 mM after 24 hrs by spectrophotometer using BrdU labeling; format: functional; conditions: read-out: GI

SMILES: CCSc1n[nH]c(/C=C\C(=O)Nc2cccc(C)c2)n1
- inhibition at 72 h, 170 µM [1]: 50%
- inhibition at 48 h, 30 µM [2]: 0%
- inhibition at 24 h, 30 µM [3]: 0%
- inhibition of growth at 170 µM [4]: 25%
- inhibition of growth at 350 µM [5]: 25%
- inhibition of growth at 170 µM [6]: 50%
- inhibition at 48 h, 350 µM [7]: 50%
- inhibition of growth at 350 µM [8]: 0%
- inhibition at 72 h, 30 µM [9]: 0%
- inhibition of growth at 170 µM [10]: 25%
- inhibition of growth at 350 µM [11]: 0%
- inhibition of growth at 30 µM [12]: 5%
- inhibition at 48 h, 170 µM [13]: 50%
- inhibition of growth at 30 µM [14]: 5%
- inhibition of growth at 30 µM [15]: 20%
- inhibition of growth at 30 µM [16]: 5%
- inhibition of growth at 30 µM [17]: 0%
- inhibition of growth at 170 µM [18]: 50%
- inhibition at 24 h, 350 µM [19]: 5%
- inhibition of growth at 170 µM [20]: 5%
- inhibition at 72 h, 350 µM [21]: 50%
- inhibition of growth at 350 µM [22]: 50%
- inhibition of growth at 350 µM [23]: 50%
- inhibition of growth at 170 µM [24]: 5%
- inhibition of growth at 350 µM [25]: 50%
- inhibition at 24 h, 170 µM [26]: 50%
- inhibition of growth at 30 µM [27]: 0%
